According to ChEMBL document CHEMBL4811275, “Iodinated 1,2-diacylhydrazines, benzohydrazide-hydrazones and their analogues as dual antimicrobial and cytotoxic agents” (Bioorg Med Chem, 2021):
In brackets after ≈: the same amount, converted by molar mass.

Columns and labels:
[1] = test system: Staphylococcus aureus; assay: Antibacterial activity against methicillin-resistant Staphylococcus aureus ATCC 43300 assessed as reduction in bacterial growth incubated for 48 hrs by broth microdilution method; type: functional
Outline: (§1)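 EUCAST-based broth microdilution in cation-adjusted Mueller-Hinton broth. DMSO stocks, final DMSO ≤1% v/v, concentration scale starting from 0.49 µM. Static incubation at 35 ± 2 °C, dark and humidified. Run in duplicate, accepted only if parallel MICs differ by at most one dilution step. MIC is the lowest concentration with no visible growth by naked eye.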

[2] = test system: HK-2; assay: Cytotoxicity against human HK-2 cells assessed as reduction in cell viability incubated for 24 hrs by cell-titer 96 aqueous one solution cell proliferation assay; type: cell-based; settings: HK-2, 24 h
[3] = test system: Escherichia coli; assay: Antibacterial activity against Escherichia coli ATCC 25922 assessed as reduction in bacterial growth incubated for 48 hrs by broth microdilution method; type: functional
Outline: (§2)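 Cation-adjusted Mueller-Hinton broth microdilution per EUCAST, modified; compounds from DMSO stocks, final DMSO ≤1% v/v; scale starting from 0.49 µM. Static incubation at 35 ± 2 °C, dark, humidified, read at 24 and 48 h. MIC = lowest concentration with no visible growth by eye; duplicates, parallel readings within one dilution step; growth and medium/DMSO controls included.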

[4] = test system: Staphylococcus epidermidis; assay: Antibacterial activity against Staphylococcus epidermidis ATCC 12228 assessed as reduction in bacterial growth incubated for 48 hrs by broth microdilution method; type: functional; outline: as §2
[5] = test system: Staphylococcus aureus; assay: Antibacterial activity against Staphylococcus aureus ATCC 29213 assessed as reduction in bacterial growth incubated for 24 hrs by broth microdilution method; type: functional; outline: as §2
[6] = test system: Escherichia coli; assay: Antibacterial activity against Escherichia coli ATCC 25922 assessed as reduction in bacterial growth incubated for 24 hrs by broth microdilution method; type: functional; outline: as §2
[7] = test system: Staphylococcus epidermidis; assay: Antibacterial activity against Staphylococcus epidermidis ATCC 12228 assessed as reduction in bacterial growth incubated for 24 hrs by broth microdilution method; type: functional; outline: as §2
[8] = test system: Enterococcus faecalis; assay: Antibacterial activity against Enterococcus faecalis ATCC 29212 assessed as reduction in bacterial growth incubated for 24 hrs by broth microdilution method; type: functional; outline: as §2
[9] = test system: Staphylococcus aureus; assay: Antibacterial activity against methicillin-resistant Staphylococcus aureus ATCC 43300 assessed as reduction in bacterial growth incubated for 24 hrs by broth microdilution method; type: functional; outline: as §1
[10] = test system: HepG2; assay: Cytotoxicity against human HepG2 cells assessed as reduction in cell viability incubated for 24 hrs by cell-titer 96 aqueous one solution cell proliferation assay; type: functional, cell-based; settings: HepG2, 24 h
[11] = test system: Staphylococcus aureus; assay: Antibacterial activity against Staphylococcus aureus ATCC 29213 assessed as reduction in bacterial growth incubated for 48 hrs by broth microdilution method; type: functional; outline: as §2
[12] = test system: Enterococcus faecalis; assay: Antibacterial activity against Enterococcus faecalis ATCC 29212 assessed as reduction in bacterial growth incubated for 48 hrs by broth microdilution method; type: functional; outline: as §2

| Structure (SMILES) | MIC [1] [µM] | IC50 [2] [µM] | MIC [3] [µM] | MIC [4] [µM] | MIC [5] [µM] | MIC [6] [µM] | MIC [7] [µM] | MIC [8] [µM] | MIC [9] [µM] | IC50 [10] [µM] | MIC [11] [µM] | MIC [12] [µM] |
| --- | --- | --- | --- | --- | --- | --- | --- | --- | --- | --- | --- | --- |
| O=C(NNC(=O)c1cc(I)cc(I)c1O)c1ccc(I)cc1 | 250 (≈ 158 µg/mL) | > 100 | > 250 | 125 (≈ 79.2 µg/mL) | 250 (≈ 158 µg/mL) | > 250 | 62.5 (≈ 39.6 µg/mL) | 125 (≈ 79.2 µg/mL) | 125 (≈ 79.2 µg/mL) | 25.1 | 250 (≈ 158 µg/mL) | 250 (≈ 158 µg/mL) |
| O=C(NNCc1cc(I)cc(I)c1O)c1ccc(Cl)cc1 | 62.5 (≈ 33 µg/mL) | – | > 500 | 15.6 (≈ 8.26 µg/mL) | 31.2 (≈ 16.5 µg/mL) | > 500 | 15.6 (≈ 8.26 µg/mL) | 15.6 (≈ 8.26 µg/mL) | 31.2 (≈ 16.5 µg/mL) | 52.2 | 62.5 (≈ 33 µg/mL) | 15.6 (≈ 8.26 µg/mL) |
| O=C(N/N=C/c1cc(I)cc(I)c1O)c1ccc(Cl)cc1 | 62.5 (≈ 32.9 µg/mL) | – | > 500 | 62.5 (≈ 32.9 µg/mL) | 31.2 (≈ 16.5 µg/mL) | > 500 | 31.2 (≈ 16.5 µg/mL) | 62.5 (≈ 32.9 µg/mL) | 31.2 (≈ 16.5 µg/mL) | 14.8 | 31.2 (≈ 16.5 µg/mL) | 62.5 (≈ 32.9 µg/mL) |
| CC(C)(C)c1ccc(C(=O)NNC(=O)c2cc(I)cc(I)c2O)cc1 | > 500 | – | > 500 | > 500 | > 500 | > 500 | > 500 | > 500 | > 500 | 87.3 | > 500 | > 500 |
| Cc1ccc(C(=O)N/N=C/c2cc(I)c(O)c(I)c2)cc1 | > 500 | – | > 500 | > 500 | 250 (≈ 127 µg/mL) | > 500 | > 500 | > 500 | > 500 | > 100 | 500 (≈ 253 µg/mL) | > 500 |
| O=C(N/N=C/c1cc(I)cc(I)c1O)c1ccccc1 | 125 (≈ 61.5 µg/mL) | – | > 500 | 125 (≈ 61.5 µg/mL) | 62.5 (≈ 30.8 µg/mL) | > 500 | 62.5 (≈ 30.8 µg/mL) | 250 (≈ 123 µg/mL) | 62.5 (≈ 30.8 µg/mL) | > 50 | 125 (≈ 61.5 µg/mL) | 500 (≈ 246 µg/mL) |
| O=C(N/N=C/c1cc(I)cc(I)c1O)c1ccc(Br)cc1 | 125 (≈ 71.4 µg/mL) | – | > 250 | 125 (≈ 71.4 µg/mL) | 62.5 (≈ 35.7 µg/mL) | > 250 | 62.5 (≈ 35.7 µg/mL) | 250 (≈ 143 µg/mL) | 62.5 (≈ 35.7 µg/mL) | 22.3 | 62.5 (≈ 35.7 µg/mL) | 250 (≈ 143 µg/mL) |
| O=C(N/N=C/c1cc(I)c(O)c(I)c1)c1ccc(C(F)(F)F)cc1 | 500 (≈ 280 µg/mL) | – | > 500 | 500 (≈ 280 µg/mL) | 125 (≈ 70 µg/mL) | > 500 | 500 (≈ 280 µg/mL) | 500 (≈ 280 µg/mL) | 500 (≈ 280 µg/mL) | 57.4 | 500 (≈ 280 µg/mL) | 500 (≈ 280 µg/mL) |
| O=C(N/N=C/c1cc(I)c(O)c(I)c1)c1ccc(O)cc1 | > 500 | – | > 500 | > 500 | 500 (≈ 254 µg/mL) | > 500 | > 500 | > 500 | > 500 | 110 | 500 (≈ 254 µg/mL) | > 500 |
| COc1ccc(C(=O)N/N=C/c2cc(I)c(O)c(I)c2)cc1 | > 500 | – | > 500 | > 500 | 500 (≈ 261 µg/mL) | > 500 | > 500 | > 500 | > 500 | > 100 | 500 (≈ 261 µg/mL) | > 500 |
| Cc1ccc(C(=O)N/N=C/c2cc(I)cc(I)c2O)cc1 | > 500 | – | > 500 | > 500 | > 500 | > 500 | > 500 | > 500 | > 500 | > 25 | > 500 | > 500 |
| Cc1ccc(C(=O)NNC(=O)c2cc(I)cc(I)c2O)cc1 | > 125 | – | > 125 | > 125 | 125 (≈ 65.3 µg/mL) | > 125 | 125 (≈ 65.3 µg/mL) | > 125 | > 125 | 86.4 | > 125 | > 125 |
| O=C(NNC(=O)c1cc(I)cc(I)c1O)c1ccc([N+](=O)[O-])cc1 | – | – | – | – | – | – | – | – | – | 159 | – | – |
| O=C(N/N=C/c1cc(I)c(O)c(I)c1)c1ccccc1 | > 500 | – | > 500 | > 500 | 250 (≈ 123 µg/mL) | > 500 | > 500 | > 500 | 500 (≈ 246 µg/mL) | 191 | 250 (≈ 123 µg/mL) | > 500 |
| COc1ccc(C(=O)N/N=C/c2cc(I)cc(I)c2O)cc1 | > 500 | – | > 500 | > 500 | > 500 | > 500 | > 500 | > 500 | > 500 | 45.1 | > 500 | > 500 |
